Compounds with a hit are over-represented: about 0.58% of the library has one in this group of screens.
OXTR agonist – agonists of human oxytocin receptor. CHO-OTR cells, Fluo-8 calcium fluorescence; normalized: DMSO 0%, oxytocin 100%. activation, % at 3 µM. 320,000 compounds, 0.32% hits. AID 2435;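 active means activation above the mean of all tested compounds plus 3 SD, cutoff set per screening run, cut at about 20% in these data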;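 further: peak over basal fluorescence ratio from a 100 s FLIPR kinetic read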
Target sequence (P30559 whole entry, looked up): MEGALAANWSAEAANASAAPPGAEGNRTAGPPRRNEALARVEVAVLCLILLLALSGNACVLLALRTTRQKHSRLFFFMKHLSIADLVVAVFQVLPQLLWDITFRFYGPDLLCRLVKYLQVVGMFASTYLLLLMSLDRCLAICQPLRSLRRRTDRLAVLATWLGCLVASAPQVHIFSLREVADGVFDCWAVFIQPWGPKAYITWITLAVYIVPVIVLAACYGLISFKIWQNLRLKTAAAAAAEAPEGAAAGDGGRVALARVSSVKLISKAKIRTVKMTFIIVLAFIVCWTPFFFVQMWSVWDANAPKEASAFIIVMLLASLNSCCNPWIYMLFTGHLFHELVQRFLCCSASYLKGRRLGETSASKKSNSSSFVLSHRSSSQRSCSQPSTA
OXTR potentiator – human OXTR potentiation; P30559; activation, % at 3 µM; 320,000 compounds, 0.061% hits; CHO-OTR cells, Fluo-8 calcium fluorescence, potentiator mode; 0% = oxytocin EC15, 100% = EC100; AID 2445;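 active means activation above that plate's cutoff, the mean activation of tested compounds plus 3 SD, cut at about 6.6% in these data, passing the limit was not always enough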;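 further: 100% uses oxytocin at 75 nM as the full agonist control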
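Replication – single well per compound, singlicate · Assay system – CHO cell line stably expressing human OTR · Timing – 6 min pre-incubation, 100 s read · Measure – normalized max/min fluorescence ratio, % activation · Doses – 3.0 µM, one dose · Detection – Fluo-8 calcium dye fluorescence · Probe or stimulus – oxytocin near EC15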
V1aR counter – activates human V1a receptor in oxytocin agonist counter-screen; 320,000 compounds, 0.25% hits; activation, % at 3 µM; AID 2797; P37288; CHO-V1R cells, Fluo-8 calcium fluorescence, agonist mode; 0% DMSO, 100% 3 nM vasopressin;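 active means activation above the mean activation of all tested compounds plus 3 SD, per screening run, cut at about 20% in these data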;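 further: signal is peak over basal fluorescence ratio across a 100 second FLIPR read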
TRPML3 ag – human mucolipin-3 channel agonism | Q8TDD5 | HEK293 TRPML3-YFP, Fluo-8 calcium fluorescence; 100% = the carbachol control signal | activation, % at 3 µM | 220,000 compounds, 0.29% hits | AID 1448;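 active means activation above its plate's cutoff, the mean activation of the plate's test wells plus 3 SD, cut at about 12% in these data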;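 further: 0% = DMSO only wells and 100% = carbachol wells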
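Material: HEK293 cells stably carrying human TRPML3-YFP; compound dosing: single dose, 3 µM final nominal compound, 0.3% DMSO final; incubation: 1-h 37 °C dye load, 5-s basal, 120-s post-compound reads; technique: Fluo-8 intracellular calcium fluorescence, excitation 470-495 nm, emission 515-575 nm; read-out basis: percent activation from peak-to-basal fluorescence ratio, scaled between DMSO and carbachol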
zfTRPN1 agonist – zebrafish TRPN1 (NompC) channel agonism; HEK293 zebrafish TRPN1-YFP, Fluo-8 calcium fluorescence; 100% = response to 87 µM carbachol; activation, % at 3 µM; 220,000 compounds, 0.18% hits;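 active means activation above its plate's cutoff, the mean activation of test wells on that plate plus 3 SD, cut at about 19% in these data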;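 further: 0% = DMSO alone and 100% = 87 µM carbachol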
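Material – zebrafish TRPN1-YFP in HEK293 cells · Doses – 3 µM single point · Schedule – dye 1 h 37 °C plus 30 min RT · Signal – Fluo-8 calcium fluorescence, excitation 470-495 nm, emission 515-575 nm · Read-out – % activation versus carbachol response · Control set – carbachol high, DMSO low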
OXTR agonist cf – confirmation of human oxytocin receptor agonists | shares compounds with OXTR agonist | CHO-OTR cells, Fluo-8 calcium fluorescence, agonist | activation, % at 3 µM | 390 compounds, 20% hits | AID 434963;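 active means mean activation above about 20% derived from the earlier single-dose screen, limit read from the data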;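 further: peak over minimum fluorescence ratio per well during a 100 second FLIPR read; 0% = DMSO alone and 100% = oxytocin high control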
V1aR counter 3x – V1R agonism in triplicate, counter-screen for OXTR agonists; CHO-V1R cells, Fluo-8 calcium fluorescence, agonist; activation, % at 3 µM; shares compounds with OXTR agonist; 390 compounds, 10% hits;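 active means mean activation over triplicate exceeds the hit threshold set in the earlier primary screen, cut at about 20% in these data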;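 further: peak over basal fluorescence ratio within a 100 second read; 0% = DMSO alone and 100% = 3 nM vasopressin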
The depositor's hits bear a star; nt = no result given; ! = a repeat was not active.

SMILES	OXTR agonist	OXTR potentiator	V1aR counter	TRPML3 ag	zfTRPN1 agonist	OXTR agonist cf	V1aR counter 3x
O=C(NCC1CCCN1S(=O)(=O)c1cccs1)c1cccc(Cl)c1 (configuration not stated)	1	-6	0	nt	nt	nt	nt
COc1cccc(-n2cnc3scc(-c4cccs4)c3c2=O)c1	-2	-8	-1	-1	-2	nt	nt
COC(=O)/C(C#N)=C/c1cc(C)sc1C	-1	-3	-1	0	-1	nt	nt
COc1ccc(OCC(O)CNCCOc2ccccc2OC)c(C(C)(C)C)c1 (configuration not stated)	22*	-9	10	nt	nt	7	2
CN1CCN(CCCN2c3ccccc3Sc3ccc(Cl)cc32)CC1	25*!	-17	10	2	0	11	3
O=C(NC(=S)NCCc1ccccn1)c1ccccc1	0	0	0	0	2	nt	nt
CCOc1ccc(S(=O)(=O)NCCC(=O)NCc2ccc(OC)c(OC)c2)cc1	-1	-3	0	nt	nt	nt	nt
CCOC(=O)c1c(CSc2ccc(CC)cc2)oc2ccc(O)c(CN(C)C)c12	25*	-18	14	nt	nt	1	4
COc1ccc(CNC(=O)c2cncc(Br)c2)cc1	0	-8	-1	nt	nt	nt	nt
Cc1ccc2c(CN3CCC(C(N)=O)CC3)cc(=O)oc2c1C	0	-7	1	nt	nt	nt	nt
COc1ccc(C(=O)NC(=S)NNC(=O)c2ccccc2O)cc1	8	-16	5	nt	nt	nt	nt
O=C(c1ccc(Cl)cc1)N(Cc1ccc(Br)cc1)N1C(=O)CCC1=O	2	-7	2	1	1	nt	nt
CCN1CCCC1CNC(=O)C(=O)Nc1ccccc1 (configuration not stated)	2	-3	1	0	0	nt	nt
COC(=O)c1sc(NC(=O)c2cc(-c3ccccc3)nc3ccccc23)c(C#N)c1C	20*	-23	11	0	3	17	13
CN(/N=C/c1ccc(-c2ccc([N+](=O)[O-])cc2)o1)c1ccccc1	23*	-15	18	nt	nt	96*	100*
CCn1c2ccccc2c2cc(CNCc3ccc(OC)cc3OC)ccc21	23*	-12	5	1	0	5	2
O=c1c2cc(NC(=S)NCCCN3CCC(Cc4ccccc4)CC3)ccc2nc2n1CCCCC2	20*	-27	14	5	6	16	14
Cc1onc(-c2ccccc2)c1C(=O)N(Cc1ccccc1)C(C)C	-2	-2	-1	nt	nt	nt	nt
CC(C)(C)N(NC(=O)Nc1ccc(Cl)c(Cl)c1)C(=O)c1ccccc1	20*	-27	8	3	8	10	10
OC(CNC1CCCCCC1)COc1cccc2ccccc12 (configuration not stated)	20*	-16	12	nt	nt	8	5
CN(C(=O)c1ccc(NC(=O)Cc2cccc([N+](=O)[O-])c2)cc1)C1CC1	1	-7	1	nt	nt	nt	nt
CC1CCC(NC(=O)Cn2c(=O)oc3ccccc32)CC1 (configuration not stated)	0	-5	-1	nt	nt	nt	nt
COc1cc(CNCCc2c[nH]c3ccccc23)ccc1OCc1ccccc1F	22*	-10	11	1	0	13	5
O=C(Nc1ccc(CN2CCOCC2)cc1)c1ccc(Cl)cc1	2	-1	3	nt	nt	nt	nt
O=Cc1c(C(=O)O)n(CC(=O)O)c2ccccc12	1	-6	0	0	0	nt	nt
SMILES	OXTR agonist	OXTR potentiator	V1aR counter	TRPML3 ag	zfTRPN1 agonist	OXTR agonist cf	V1aR counter 3x
O=c1c2cc(F)ccc2sn1-c1ccccc1	18	-9	14	nt	nt	nt	nt
COc1ccccc1C(CNC(=O)C(CCSC)NS(=O)(=O)c1ccccc1F)N1CCCC1 (configuration not stated)	-1	6	-1	nt	nt	nt	nt
CC(Oc1ccc(F)cc1)C(=O)Nc1ccc(S(=O)(=O)NC2=NCCCCC2)cc1 (configuration not stated)	25*	-12	15	nt	nt	28*	20
Brc1ccc2[nH]c3c(N4CCc5ccccc5C4)ncnc3c2c1	24*	-21	10	2	4	7	8
COc1ccc(NS(=O)(=O)c2ccc(C(=O)N3CCN(c4ccc(F)cc4)CC3)cc2)cc1	22*	-14	16	nt	nt	16	15
COc1ccc(C2NCCc3c2[nH]c2ccccc32)cc1COc1ccc(F)cc1 (configuration not stated)	24*	-19	8	1	3	24*	3
O=C(N1CCCCC1)N1CCN(S(=O)(=O)c2ccc(Cl)cc2)CC1	27*	-24	2	0	-2	0	0
COc1cc(CNCC(O)c2ccccc2)ccc1OCc1ccc(Cl)nc1 (configuration not stated)	20*	-12	9	1	2	10	3
COc1cc(/C=N/NC(=O)COc2ccc(-n3cnnn3)cc2)ccc1OCC(N)=O	1	2	4	1	0	nt	nt
COc1cccc(NC(=O)c2nnn(CC(=O)Nc3cc(C)cc(C)c3)c2N)c1	5	-12	2	nt	nt	nt	nt
COc1ccc(S(=O)(=O)Nc2ccc(S(=O)(=O)N3CCCC3)cc2)cc1	0	-5	0	0	-1	nt	nt
Cn1c(=O)c(C(=O)NNC(=O)c2ccccc2F)c(O)c2ccccc21	20*	-11	6	nt	nt	12	10
Cc1ccc(S(=O)(=O)N2c3ccccc3-c3c(ssc3=S)C2(C)C)cc1	-3	-10	0	1	-1	nt	nt
O=C(COc1cccc(C(F)(F)F)c1)NNC(=O)c1ccc(=O)[nH]c1	1	3	1	nt	nt	nt	nt
COc1ccc(S(=O)(=O)Nc2cc3c4c(c2)CCC(=O)N4CCC3)cc1C	1	-5	3	nt	nt	nt	nt
C=CCN(CC=C)Cc1c(O)ccc2c(=O)c(-c3ccccc3)coc12	-1	-3	-1	nt	nt	nt	nt
COc1ccc(/C(C)=N\O)cc1OC	0	-7	0	1	1	nt	nt
COC(=O)c1cccc(NC(=S)NCc2ccc(Cl)cc2)c1	21*	-13	20	9	15	15	11
CC(=O)N1CCN(c2ccccc2NC(=O)COc2ccccc2C)CC1	0	-8	0	0	2	nt	nt
COc1cc(NC(=O)c2ccc(N3CC4CC(C3)c3cccc(=O)n3C4)c(NC(=O)c3ccncc3)c2)cc(OC)c1OC (configuration not stated)	0	-3	-1	nt	nt	nt	nt

Screens (PubChem)
